# Compound activity: PubChem BioAssay, several laboratories
# This is a sample that favours compounds with a hit; in the whole collection about 7.6% have one here.
# HEK293 NFkB inh – lowers PMA/ionomycin-induced NF-kB signal in HEK293 cells; inhibition, % at 3 µM; AID 465; HEK-293 NF-kB luciferase reporter, luminescence; actives 0.21% (n = 62,000);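 active means inhibition above the mean of all tested compounds plus 3 SD, cut at about 40% in these data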;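 further: 0% = stimulated DMSO wells and 100% = 10 µM reference inhibitor 5653914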
#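 Material: HEK-293 cells with stable firefly luciferase reporter driven by four HIV NF-kB elements / Also added: PMA plus ionomycin mix as NF-kB-activating stimulus / Compound dosing: 3 µM once, 0.30% DMSO / Times: 1 h pretreatment, 16 h stimulation, 37 °C / Signal: luminescence / Evaluation: per-plate % inhibition versus controls / Benchmarks: DMSO and 10 µM reference inhibitor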
# DAT uptake mod – human DAT dopamine uptake with cocaine, either direction | LLC-PK1 hDAT cells, [14C]-dopamine uptake with cocaine IC80; actives deviate in either direction | B-score at 10 µM | actives 1.3% (n = 110,000);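 active means Z score or B-score, a plate-position-corrected score, falls beyond the plate's 99.7% confidence bounds, in either direction; inactive means both scores lie inside the 99.7% bounds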;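 further: scored against the spread of the other compound wells on the same plate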
# D1 allo mod – allosteric modulators of human D1 dopamine receptor; P21728; actives 5.9% (n = 58,000); B-score at 10 µM; AID 641; HEK293 D1, CRE-luciferase, dopamine EC30 potentiation; actives deviate in either direction;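 active means luminescence count or its row- and column-corrected plate score outside the 99.7% band of the plate's sample wells, on either side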
# M1 agonist – activates the M1 muscarinic receptor. CHO-M1 cells, Fluo-4 calcium fluorescence, agonist mode; hits give high values. B-score at 10 µM. actives 3% (n = 64,000);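 active means fluorescence rise, raw or as B-score row- and column-corrected plate score, outside the 99.7% band of its plate's samples, either direction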
# M1 antagonist – M1 muscarinic receptor (rat) antagonism | actives 3.4% (n = 64,000) | B-score at 10 µM | CHO-M1 cells, Fluo-4 calcium, ACh EC80 antagonist mode; hits give low values | P08482;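 active means calcium fluorescence response, raw or row-and-column corrected B-score, differing from the plate sample mean either way at a set confidence level, mostly lower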
# Jurkat tox 60K – cytotoxicity toward Jurkat cells; Jurkat E6.1 viability, ATP luminescence, 48 h; actives 1.2% (n = 56,000); inhibition, % at 4 µM;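 active means inhibition above the mean inhibition of all tested compounds plus 3 SD, cut at about 28% in these data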
# M1 agonist conf – rat M1 muscarinic agonism, confirmation. shares compounds with M1 agonist. CHO-M1 cells, Fluo-4 calcium fluorescence, agonist mode; actives lie on both sides. AID 1488. fluorescence change (max-min) at 10 µM. actives 19% (n = 1,700);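 active means fluorescence change differs from the solvent-only DMSO control mean at a set confidence level in both duplicate runs; inconclusive means differs from solvent-only control mean in just one of two runs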;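 further: an EC20 dose of acetylcholine follows compound addition during the same imaging run; raw fluorescence intensity difference in instrument units with no normalization to controls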
# M4 ag counter – activates rat M4 receptor in counter-screen for M1 agonists. actives 9% (n = 1,700). shares compounds with M1 agonist. CHO M4/Gqi5 cells, Fluo-4 calcium fluorescence, agonist mode; actives lie on both sides. fluorescence change (max-min) at 10 µM. AID 1741;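 active means fluorescence change differing from the plate's solvent-only control wells at 99.7% confidence in both duplicates, whether higher or lower; inconclusive means differs from solvent controls in only one of two duplicates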
# Target sequence (P08485 whole entry, looked up): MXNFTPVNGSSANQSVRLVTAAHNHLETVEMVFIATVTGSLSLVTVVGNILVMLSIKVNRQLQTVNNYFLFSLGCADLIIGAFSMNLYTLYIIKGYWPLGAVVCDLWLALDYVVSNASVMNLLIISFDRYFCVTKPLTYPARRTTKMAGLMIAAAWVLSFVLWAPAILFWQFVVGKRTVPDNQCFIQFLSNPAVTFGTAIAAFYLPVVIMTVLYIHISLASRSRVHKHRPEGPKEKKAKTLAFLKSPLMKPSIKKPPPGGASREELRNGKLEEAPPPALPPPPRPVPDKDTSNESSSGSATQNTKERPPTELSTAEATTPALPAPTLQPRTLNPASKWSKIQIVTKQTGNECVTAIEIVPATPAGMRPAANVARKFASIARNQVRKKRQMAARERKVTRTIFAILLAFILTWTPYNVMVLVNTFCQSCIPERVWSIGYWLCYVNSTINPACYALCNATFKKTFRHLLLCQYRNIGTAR
# Numbers without * were called inactive; ? = inconclusive; . = no result given.
SMILES,HEK293 NFkB inh,DAT uptake mod,D1 allo mod,M1 agonist,M1 antagonist,Jurkat tox 60K,M1 agonist conf,M4 ag counter
CCN(CC)CC#CC(C)OCOCC#CCOC (stereo not drawn),9,-0.46,-0.59,-4.1*,0.81,-1,?,-60
Cn1c(=O)c2c(nc(CN3CCOCC3)n2CCc2ccccc2)n(C)c1=O,11,-0.28,0.66,0.13,-0.014,.,.,.
Cc1c(C(=O)O)[nH]c2c1C(=O)CC(c1ccccc1)C2 (stereo not drawn),16,-0.22,.,-0.32,-0.028,.,.,.
C=CCN(CC=C)Cc1c(O)ccc2c1oc(=O)c1ccccc12,.,-1.4,.,.,.,.,.,.
Cc1cc(C)nc(/N=c2/ssnc2Cl)c1,5,0.64,0.12,6.3*,0.03,4,-7.9,?
Cc1sc2ncn(CC(=O)NCCCC(=O)N3CCN(c4ccccc4)CC3)c(=O)c2c1C,.,-0.63,.,.,.,.,.,.
CN(C)CCNc1nc2c(c(=O)[nH]c(=O)n2C)n1CC(O)COc1ccc(Cl)cc1Cl (stereo not drawn),9,-0.34,-0.75,4.2*,0.016,10,-7.6,-24
O=c1[nH]c(Nc2ccccc2)cc2ccccc12,16,-0.37,1,5.5*,-0.37,2,?,43
O=C1CCCc2nc(N3CCc4ccccc43)ncc21,-43,-0.079,-0.17,-0.64,1.1,-4,.,.
O=C(Nc1cccc(-c2nc3ccccc3[nH]2)c1)c1cccc(NC(=O)c2ccco2)c1,-26,-0.98,-0.73,5.1*,-0.98,1,-4.8,-21
O=C(COC(=O)CN1C(=O)C2CC=CCC2C1=O)Nc1cc(C(F)(F)F)ccc1N1CCOCC1 (stereo not drawn),13,-0.014,0.81,3.6*,-0.59,-7,?,?
Cc1cccc(-c2nc(CSCC(=O)N3CCN(Cc4ccc5c(c4)OCO5)CC3)c(C)o2)c1,13,2.3,0.53,5.7*,-4*,6,-0.64,?
Cc1c(C(=O)Nc2ccc(F)cc2)oc2ccc(S(=O)(=O)N3CCC4(CC3)OCCO4)cc12,15,-0.24,-0.73,4.7*,-0.85,9,-1.3,-35
c1ccc(CCNc2ncnc3nc[nH]c23)cc1,5,0.24,-0.26,-1.1,-1.1,-1,.,.
COc1ccc(S(=O)(=O)Nc2cc(C)ccn2)cc1OC,-3,-0.24,-0.44,-0.36,0.022,-1,.,.
CC(C)(C)CN1C(N)=NC[C@H]1Cc1ccc(O)cc1,.,0.89,.,.,.,.,.,.
Cc1ccc2oc(C(=O)Nc3c(C)n(C)n(-c4ccccc4)c3=O)c(C)c2c1,8,.,-0.25,0.18,-0.049,-4,.,.
N#Cc1cccc(-n2c(-c3ccccc3)nnc2-c2ccccc2)c1C#N,.,-0.15,.,0.86,0.0038,.,.,.
COc1ccccc1NC(=O)CCc1c(C)[nH]c(=O)c(C#N)c1C,-8,0.14,0.78,-0.95,1.1,1,.,.
O=C(Nc1ccc(N2CCCCC2)cc1)c1cccnc1Cl,.,1.4,.,.,.,.,.,.
Cc1sc2nc(SCC(=O)NCCOCCO)n(C)c(=O)c2c1C,9,-0.24,0.35,-0.48,-0.35,3,.,.
Cc1cc2ccccc2n1CCNC(=O)c1ccc(S(=O)(=O)N2CCOCC2)cc1,1,-0.091,0.71,8.9*,0.18,6,-18,-26
COc1ccc(S(=O)(=O)N(Cc2cc3ccc(OC)cc3[nH]c2=O)CC2COCCO2)cc1 (stereo not drawn),14,0.7,1.1,4.9*,-0.19,8,-12,?
Cc1cc(NC(=O)CS(=O)(=O)c2cn(Cc3ccc(F)cc3)c3ccccc23)no1,13,-0.72,-2,0.11,0.54,9,.,.
